ABHD4 inh – inhibits mouse alpha/beta hydrolase domain 4; inhibition, % at 8.92 µM; 370,000 tested, 0.54% active; Q8VD66; purified mABHD4, FP-Rh probe fluorescence polarization;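 active means inhibition exceeding the mean over every tested compound plus 3 SD, cut at about 30% in these data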
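Test system: mouse ABHD4 enzyme, wild type. Reagent: FP-Rh fluorescent activity-based probe, added after compound pre-incubation. Timing: pre-incubation 45 min, probe exposure 60 min, at 25 °C. Technique: FP readout, ex 525 nm / em 598 nm. Benchmarks: high control S159A mutant with DMSO, low control median of compound wells.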
TCR-CD3 inh – inhibitors of human TCR-CD3 interaction. TAMRA-labeled TCR probe fluorescence, biochemical. inhibition, % at 9.4 µM. 360,000 tested, 0.37% active. AID 651800; in the data active means inhibition above about 19%;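 further: recombinant mutant TCR 2C K166C tagged with TAMRA read by polarization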
PRMT1 inh – PRMT1 (human) inhibition, primary screen; recombinant PRMT1, activity-based probe fluorescence polarization; inhibition, % at 2.79 µM; 370,000 tested, 1.3% active;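 active means inhibition above about 21% made by adding two undisclosed values, limit read from the data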
SIAE primary – human SIAE inhibition, primary screen | Q9HAT2 | SIAE FP-Rh probe binding, fluorescence polarization | inhibition, % at 9.66 µM | 370,000 tested, 0.69% active | AID 1053197;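 active means inhibition above a cutoff: mean of compounds within the control limits plus 3 SD of those, cut at about 17% in these data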
HTRA1 inh – HTRA1 (human) protease inhibition. 340,000 tested, 0.5% active. AID 504803. inhibition, % at 5.96 µM. recombinant HTRA1, FP-rhodamine activity-based probe, fluorescence polarization. Q92743; in the data active means inhibition above about 36%
Target sequence (Q92743 whole entry, looked up): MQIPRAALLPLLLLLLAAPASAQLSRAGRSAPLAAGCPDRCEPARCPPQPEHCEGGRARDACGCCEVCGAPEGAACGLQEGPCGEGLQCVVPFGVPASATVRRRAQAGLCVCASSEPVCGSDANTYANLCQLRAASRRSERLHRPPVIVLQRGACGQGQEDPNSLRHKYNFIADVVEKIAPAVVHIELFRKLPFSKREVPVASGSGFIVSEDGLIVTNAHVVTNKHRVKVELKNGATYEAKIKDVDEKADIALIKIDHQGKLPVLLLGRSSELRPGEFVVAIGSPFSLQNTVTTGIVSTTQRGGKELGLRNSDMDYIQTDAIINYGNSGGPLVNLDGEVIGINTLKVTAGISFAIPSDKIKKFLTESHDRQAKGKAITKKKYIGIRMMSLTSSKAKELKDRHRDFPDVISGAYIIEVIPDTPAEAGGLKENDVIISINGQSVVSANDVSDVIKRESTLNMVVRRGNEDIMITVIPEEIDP
HTRA1 conf – HTRA1 (human) inhibition, confirmation. recombinant HTRA1, FP-rhodamine activity-based probe, fluorescence polarization. shares compounds with HTRA1 inh. 1,600 tested, 66% active. inhibition, % at 5.96 µM;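 active means mean inhibition over three repeats above a set limit taken from the earlier primary screen, cut at about 37% in these data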;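 further: inhibitors block probe binding so polarization drops and inhibition rises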
A number is an active result; 0 = inactive; - = not tested or not shown. Hits are enriched below; roughly 2.6% of the tested compounds scored in any of these assays.

SMILES | ABHD4 inh | TCR-CD3 inh | PRMT1 inh | SIAE primary | HTRA1 inh | HTRA1 conf
Cc1ccc(N=Cc2cc(Cc3ccccc3Cl)cc([N+](=O)[O-])c2O)c(O)c1 | - | - | - | - | 70.6 | 65.4
Cc1ccc(S(=O)(=O)N2CCOCC2)cc1NC(=O)CSc1nc(N)cc(N)n1 | 0 | 0 | 0 | 0 | 0 | -
CC(C)=CCC[C@@]1(C(=O)O)[C@H]2CC=C(CO)[C@@H]1CC/C(C)=C/CC/C(C)=C/C2 | 0 | - | 0 | 0 | - | -
CC(C)N=C(N)N=C(N)Nc1ccc(Cl)cc1 | 0 | 0 | 0 | 0 | 0 | -
Cc1nn(-c2ccccc2)c2c1C(c1ccco1)C(C#N)=C(N)O2 (stereo not given) | 0 | 0 | 0 | 0 | 0 | -
CCOC(=O)[C@@]12CCCC3=C1N(CCC3)C(=O)[C@H]2CC(=O)N1CCN(C(=O)C2CC2)CC1 | 0 | - | 0 | 0 | - | -
CCOC(=O)c1c2c(n(-c3ccc(OC)cc3)c1C)C(=O)C(=O)c1ccccc1-2 | - | - | - | - | 47 | 45
COc1ccc(CNC2CCC23CCCCC3)cc1OC (stereo not given) | 0 | - | 0 | 0 | - | -
CN1C(=O)CC(Nc2cccc3cccc(N)c23)C1=O (stereo not given) | - | - | - | - | 39 | 0
Cc1cn(-c2cc(NC(=O)c3ccc(C)c(Nc4nccc(-c5cccnc5)n4)c3)cc(C(F)(F)F)c2)cn1 | 0 | - | 0 | 0 | - | -
Cc1cc(C)cc(NC(=O)C2(C(=O)C3CC3)CC(c3ccccc3C(F)(F)F)=NO2)c1 (stereo not given) | 0 | - | 0 | 0 | - | -
Cc1c2c(=O)n(-c3nc4ccccc4s3)nc-2cc(O)n1Cc1ccccc1 | - | - | - | - | 47 | 57
Oc1cccc2ccc(/C=C/c3ccccc3Cl)nc12 | 0 | 0 | 0 | 0 | 46.2 | 57.3
CCN=C1SC(CC(=O)NC(N)=O)C(=O)N1CC (stereo not given) | 0 | 0 | 0 | 0 | 0 | -
c1ccc2c(c1)NCC1CCCN21 (stereo not given) | 0 | 0 | 0 | 0 | 44 | 0
O=C(NCc1ccccc1)OCCN1C(=O)CCC12CCC(c1ccccc1)CC2 (stereo not given) | 0 | - | 0 | 0 | - | -
CCOc1cc(/C=N\NC(=O)c2ccc(NC(=O)C(C)(C)C)cc2)ccc1OC(=O)c1ccc(C)cc1 | 0 | 0 | 0 | 0 | 0 | -
O=C(O)CCNc1cc(N2CCN(C(=O)c3ccco3)CC2)c2noc3c2c1C(=O)c1ccccc1-3 | 49 | 34 | 25 | 30 | 46 | 0
CCOc1c(OC(C)=O)ccc(/C=C/c2ccc3cccc(OC(C)=O)c3n2)c1[N+](=O)[O-] | - | - | - | - | 36.7 | 0
COc1ccccc1Nc1nc(-c2cccs2)cs1 | 0 | 0 | 0 | 0 | 0 | -
O=C(Oc1c(CN2CCOCC2)cc(Cl)c2cccnc12)c1ccccc1Br | 0 | 0 | 0 | 0 | 39 | 0
CCCC(=O)NC(c1ccco1)c1cc([N+](=O)[O-])c2cccnc2c1O (stereo not given) | 0 | 0 | 0 | 0 | 50 | 66
Cc1cccc(C)c1NC(=S)NCCc1ccc(O)c(O)c1 | 0 | 0 | 0 | 0 | 47.6 | 108.5
CN(C)CCCNC(=O)c1ccc(-c2cc(O)c3ncccc3c2)cc1 | 0 | 0 | 0 | 0 | 69 | 85
CCC(c1ccc(O)c(O)c1)C(CC)c1ccc(O)c(O)c1 (stereo not given) | - | - | - | - | 59 | 68
SMILES | ABHD4 inh | TCR-CD3 inh | PRMT1 inh | SIAE primary | HTRA1 inh | HTRA1 conf
COC(=O)[C@]12C[C@H](CC(=O)NCc3cccc4ccccc34)C(=O)N(Cc3cccc4ccccc34)C1=C[C@H](C1CCCC1)O[C@@H]2C | 0 | - | 0 | 0 | - | -
COc1cc(/C=C/C(=O)NCC(=O)N2CCC(N(C)CCN3CCOCC3)CC2)ccc1OC(C)C | 0 | 0 | 0 | 0 | 37 | 0
CCS(=O)(=O)c1ccc(OC)c(N=Nc2ccc(O)c3ncccc23)c1 | 0 | 0 | 0 | 0 | 45.0 | 0
COc1ccc(OC)c(/C=N/NC(=O)C(=O)N2CCCCCC2)c1 | 0 | 0 | 0 | 0 | 42 | 0
CN(C)c1ccc(C=Cc2ccnc3c(O)cccc23)cc1 | 0 | 0 | 0 | 23 | 63 | 54
COc1ccccc1Cc1c(-c2ccc(Cl)cc2)nc2ccc(C)cn12 | 0 | 0 | 0 | 0 | - | -
COc1ccc(N=C2NC(=O)/C(=C\C=C\c3ccco3)S2)cc1 | 0 | 0 | 0 | 0 | 38 | 0
C[C@H]1[C@@H](NC(=O)c2ccc(C(F)(F)F)cc2)CC[C@@]23CCCN2C(=O)CCC[C@@H]13 | 0 | - | 0 | 0 | - | -
COc1cccc(Cn2cc(COC(=O)N3CCOCC3)nn2)c1 | 0 | - | 0 | 0 | - | -
Cc1ccc(Nc2c(-c3ccccn3)nc3cccc(C)n23)cc1 | 0 | 0 | 0 | 0 | 62 | 67
